Rows were chosen to be rich in hits. Some 1.8% of all compounds tested hit in one or more screens of this group.
hiPSC survival – enhancers of human iPSC single-cell survival; hiPSC single-cell survival, ATPlite luminescence; 100% = ROCK inhibitor wells, 0% = DMSO; survival enhancement, % at 20 µM; 0.044% of 360,000 active; AID 602274; in the data active means survival enhancement above about 18%;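 further: cells exposed to compounds for 16 hours before the ATP read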
MT1-MMP act inh – inhibitors of human MT1-MMP activation; P50281; HT1080 RFP-PRO-GFP cells, GFP/RFP ratio fluorescence, overnight; percent of plate control window, DMSO zero; GFP/RFP ratio change, % at 20 µM; 0.061% of 360,000 active; AID 651647;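 active means GFP/RFP ratio change of at least 30% with cell ATP level not reduced by more than half and red fluorescence within 50% of control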
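Test system: HT1080 RFP-PRO-GFP cells; Benchmarks: DMSO and RFP-L50D-GFP cell wells; Timing: cells overnight before dosing, compound overnight, 37 °C, 5% CO2; Compound: one 20 µM compound dose with 1% DMSO; Read-out: GFP/RFP fluorescence ratio.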
Cneo AK release – causes C. neoformans cell lysis; adenylate kinase release luminescence, 4 h; normalised: neutral wells 0, clomiphene wells 100; 0.2% of 360,000 active; lysis activity, % at 15 µM;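 active means mean lysis activity across replicates of at least 80%, whatever share of replicates individually reach that level; inactive means mean lysis activity below 80%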
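Assay system: log-phase C. neoformans yeast / Quantity: yeast cell density of 5 × 10^6 cells/mL / Medium: fresh YPD growth medium / Compound: single dose / Timing: static 4 h at 37 °C with compound, 1 h detection / Measured by: adenylate kinase release luminescence / Read-out: lysis from increased AK signal / Benchmarks: Clomiphene as positive lysis control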
DAGLB inh – blocks human DAGLB lipase activity; AID 504411; HEK293T DAGLB membrane lysate, EnzChek fluorogenic substrate; 0.059% of 340,000 active; inhibition, % at 5.17 µM; in the data active means inhibition above about 34%;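 further: 0% = enzyme with vehicle and 100% = wells lacking enzyme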
Target sequence (Q8NCG7 whole entry, looked up): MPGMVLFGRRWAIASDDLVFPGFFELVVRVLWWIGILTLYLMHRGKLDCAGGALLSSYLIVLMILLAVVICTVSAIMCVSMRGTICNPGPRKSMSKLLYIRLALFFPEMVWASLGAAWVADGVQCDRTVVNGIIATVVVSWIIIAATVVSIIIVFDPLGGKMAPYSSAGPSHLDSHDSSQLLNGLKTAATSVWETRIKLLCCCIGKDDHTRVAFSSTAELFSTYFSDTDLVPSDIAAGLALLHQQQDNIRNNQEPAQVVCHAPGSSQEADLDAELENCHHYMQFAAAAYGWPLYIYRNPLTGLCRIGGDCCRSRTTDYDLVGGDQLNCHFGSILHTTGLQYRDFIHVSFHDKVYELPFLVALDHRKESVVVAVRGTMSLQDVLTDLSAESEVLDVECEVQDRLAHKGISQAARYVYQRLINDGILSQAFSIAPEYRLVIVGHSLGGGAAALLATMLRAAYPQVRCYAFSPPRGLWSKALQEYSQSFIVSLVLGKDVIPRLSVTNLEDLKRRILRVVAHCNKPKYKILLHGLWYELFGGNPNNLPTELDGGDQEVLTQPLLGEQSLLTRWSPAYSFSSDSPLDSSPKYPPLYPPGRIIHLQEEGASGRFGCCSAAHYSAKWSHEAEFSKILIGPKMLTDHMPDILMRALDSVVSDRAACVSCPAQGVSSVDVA
rRNA inh HTS – inhibits bacterial ribosomal RNA function over humanized ribosomes; GFP signal change (wild-type ribosome), % (concentration not given with the values); E. coli WT GFP vs humanized-ribosome RFP mutants, fluorescence, 24 h; stronger effect = lower value; DMSO median 0, no signal -100; 1.6% of 350,000 active;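 active means significant combined selectivity score with lowered wild-type GFP, culture density cut under 30%, mutant RFP and density less affected; inactive means any of these conditions unmet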
SKN-1 inh – C. elegans SKN-1 inhibition; AID 624304; C. elegans VP596 Pgst-4::GFP/RFP ratio, acrylamide-induced, 24 h; 0.49% of 360,000 active; inhibition, % at 21.8 µM;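 active means interference check ratio from 0.5 to 1.5 plus GFP to RFP signal ratio inhibition reaching or exceeding a fixed threshold, cut at about 30% in these data, passing the limit was not always enough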
Numbers without * were called inactive; . = no result shown.

SMILES	hiPSC survival	MT1-MMP act inh	Cneo AK release	DAGLB inh	rRNA inh HTS	SKN-1 inh
Cc1ccnc(NC(=O)c2cccc(NC(=O)Cc3ccccc3)c2)c1	1	4	.	-3	-32*	8
CN1CCN(C(=O)C[C@@H]2CC[C@H]3[C@@H](COc4ccc(NC(=O)C5CC5)cc4C(=O)N3C)O2)CC1	.	.	-1	.	-2	.
C[C@@H]1CN([C@H](C)CO)S(=O)(=O)c2ccc(C#CCN(C)C)cc2O[C@H]1CN(C)C(=O)C1CC1	.	.	.	.	5	.
CN(C)C(=O)[C@H]1[C@H](CO)[C@H]2Cn3c(ccc(/C=C/c4ccccc4)c3=O)[C@H]2N1CC1CC1	.	.	.	.	-1	.
O/N=C/c1ccnc(SCc2ccccc2)n1	0	1	.	-2	-16*	5
CC(C)NC(=O)Nc1ccc2c(c1)C(=O)N([C@H](C)CO)C[C@@H](C)[C@H](CN(C)C(=O)Nc1ccccc1)OCCCC[C@@H](C)O2	.	.	118*	.	-4	.
C=CCNC(=S)NC(=O)c1csc([N+](=O)[O-])c1	1	5	.	-3	-7	-12
CC(C)n1c(N2CCN(C(=O)Nc3ccc(Cl)cc3)CC2)nc2ccccc21	-1	1	-1	-2	-38	3
CCC(CC)C(=O)Nc1c(C(=O)N2CCN(c3ccccc3)CC2)oc2ccccc12	0	-2	1	-7	-30*	4
Cc1ccc(-n2c(Cc3cccc4ccccc34)n[nH]c2=S)c(C)c1	2	-9	.	10	-45*	-10
O=C(C[C@H]1CC[C@@H]2[C@H](COC[C@H](O)CN2S(=O)(=O)c2ccc(F)cc2)O1)N[C@H]1CCN(Cc2ccccc2)C1	.	.	4	.	1	.
O=C(O)CCCC(=O)NCc1c(Cl)cccc1Sc1ccc(Cl)cc1	0	0	1	2	.	9
Cc1ccc(NC(=S)NC(=O)C2CCCC2)cc1C	0	-2	39	-19	-29	0
CCN(C(=O)c1cnc(NC(C)C)cc1C(F)(F)F)c1ccc(Cl)cc1Cl	0	-6	1	-5	-23*	10
COc1ccc(C#Cc2ccc([C@@H]3[C@H]4CN(C(=O)c5ccncc5)CC(=O)N4[C@H]3CO)cc2)cc1	.	.	.	.	2	.
CCCNC(=O)N1C[C@@H](O)COC[C@H]2O[C@H](CC(=O)N3CCN(C)CC3)CC[C@@H]21	.	.	105*	.	10	.
CNC[C@@H]1Oc2ncc(-c3ccc(OC)cc3)cc2C(=O)N([C@H](C)CO)C[C@@H]1C	.	.	-10	.	4	.
N#CC(Sc1ccccn1)c1ccc(Cl)cc1Cl (stereo not drawn)	-3	-6	.	-9	-21*	15
O=C(NCC[C@@H]1CC[C@@H](NC(=O)Nc2cc(F)ccc2F)[C@@H](CO)O1)Nc1ccc(F)cc1	.	.	-1	.	-2	.
C[C@H](CO)N1C[C@H](C)[C@@H](CN(C)C(=O)NC2CCCCC2)OCCCC[C@H](C)Oc2ccc(NC(=O)C3CCCCC3)cc2C1=O	.	.	-1	.	0	.
CS(=O)(=O)NCCSCc1ccc(Cl)cc1	4	4	2	2	.	-14
O=C(NC1CCCC1)N1CC2(C1)[C@@H](c1ccccc1)[C@@H](CO)N2S(=O)(=O)Cc1ccccc1	.	.	.	.	-4	.
O=C(Nc1nnc(-c2ccccn2)o1)c1cccc(Cl)c1	2	-1	.	-1	-54*	-1
Cc1ccc(NC(=O)Nn2cnnc2)cc1Cl	0	-1	-7	0	16	27
CC(C)C#Cc1cnc2c(c1)C(=O)N([C@H](C)CO)C[C@H](C)[C@H](CN(C)C(=O)c1cccnc1)O2	.	.	5	.	4	.
SMILES	hiPSC survival	MT1-MMP act inh	Cneo AK release	DAGLB inh	rRNA inh HTS	SKN-1 inh
NNC(=O)c1ccc(COc2ccc([N+](=O)[O-])cc2)o1	2	6	.	-3	5	1
C[C@H]1CN([C@@H](C)CO)C(=O)c2cccc(NC(=O)c3cnccn3)c2O[C@@H]1CN(C)Cc1ccc2c(c1)OCO2	.	.	56	.	1	.
CCN1C(=O)C(CC(=O)Nc2ccc(OC)cc2)N(Cc2cccs2)C1=S (stereo not drawn)	-2	0	.	-6	-31*	-8
CC(=O)C1=C(O)C(=O)N(c2ccc(Br)cc2)C1c1ccc(Br)cc1 (stereo not drawn)	0	7	-1	17	-14	-6
COC(=O)c1cc(OC)c(OC)cc1NC(=O)C(C)Sc1ccc(C)cc1 (stereo not drawn)	3	3	2	-10	-26*	11
COc1ccc(CNC(=O)CN(C)CC(=O)Nc2ccccc2Br)cc1	0	-3	-1	-2	-5	-6
O=C(Nc1ccc(F)cc1)N[C@H]1C=C[C@H](CC(=O)N2CCOCC2)O[C@H]1CO	.	.	4	.	6	.
O=c1oc2ccccc2c(N2CCCC2)c1CN1CCCC1	5	0	-1	-4	-18*	1
CO[C@H]1CN(C)C(=O)c2cc(NC(=O)C3CC3)ccc2OC[C@@H](C)N(Cc2cncnc2)C[C@H]1C	.	.	84*	.	0	.
COc1ccc(C(=O)Nc2ccc3ccccc3c2)c(OC)c1	-1	-1	-23	-7	-28*	7
O=C(/C=C/c1ccccc1)CC(O)(c1ccccc1)C(F)(F)C(F)F (stereo not drawn)	-1	-21	0	4	-32*	16
C[C@@H]1CN([C@@H](C)CO)C(=O)Cc2cc(NC(=O)C3CC3)ccc2O[C@H]1CN(C)CC1CC1	.	.	1	.	5	.
O=C(C[C@H]1C=C[C@H](NC(=O)c2cccc(F)c2)[C@@H](CO)O1)NCc1ccccc1	.	.	56	.	3	.
O=C(Oc1ccc(OC(=O)c2ccco2)c(S(=O)(=O)c2ccc(Br)cc2)c1)c1ccco1	0	7	-1	27	.	36*
COc1ccc(CNc2ccc([N+](=O)[O-])cc2C)cc1	0	0	.	-2	-24*	-3
COC(=O)c1cc(NC(=O)c2cc(-c3ccccc3Cl)oc2C(F)(F)F)ccc1N1CCOCC1	-1	-7	2	2	-32*	-5
COc1c(OC(C)=O)ccc(/C=C/c2ccc3ccccc3n2)c1[N+](=O)[O-]	2	3	-25	-2	-43*	23
COc1ccccc1C(=O)Nc1ccc2c(c1)C(=O)N(C)C[C@H](OC)[C@@H](C)CN(CC1CC1)[C@@H](C)CO2	.	.	96*	.	-1	.
O=C(N/N=C/C1CC=CCC1)c1ccccc1O (stereo not drawn)	-2	-1	-3	-1	.	-5
C[C@@H]1CN([C@@H](C)CO)C(=O)c2cc(-c3cccc(F)c3)cnc2O[C@H]1CN(C)Cc1ccccc1	.	.	-3	.	5	.

From PubChem BioAssay
